Consider three compounds from ChEMBL document CHEMBL4715795, “Urolinin: The First Linear Peptidic Urotensin-II Receptor Agonist” (J Med Chem, 2016).

Peptide text beside a SMILES is read from it.

Data set [1] has as its target T1, Urotensin-2 receptor (Homo sapiens) (UniProt Q9UKP6).
T1 sequence (whole entry): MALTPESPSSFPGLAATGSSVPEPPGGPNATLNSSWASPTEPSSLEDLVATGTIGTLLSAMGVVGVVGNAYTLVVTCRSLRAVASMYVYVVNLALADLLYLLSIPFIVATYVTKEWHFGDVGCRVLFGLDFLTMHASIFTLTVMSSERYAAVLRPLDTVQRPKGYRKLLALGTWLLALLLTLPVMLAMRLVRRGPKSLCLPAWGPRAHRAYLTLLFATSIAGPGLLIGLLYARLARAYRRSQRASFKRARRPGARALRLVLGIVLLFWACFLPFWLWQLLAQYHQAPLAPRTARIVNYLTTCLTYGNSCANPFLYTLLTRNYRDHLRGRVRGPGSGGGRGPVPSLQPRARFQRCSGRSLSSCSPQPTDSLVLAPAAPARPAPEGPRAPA
Put plainly: Agonist activity at human U-IIR expressed in HEK293-A cells at 500 nM by Fluo4-AM dye based intracellular calcium mobilization assay relative to control. Type of data set: functional, cell-based. As to conditions: filed as agonist.

In data set [2] the target is T1, Urotensin-2 receptor (Homo sapiens). Put plainly: Agonist activity at human U-IIR expressed in HEK293-A cells at 500 nM by Fluo4-AM dye based intracellular calcium mobilization assay relative to control. As to conditions: filed as agonist, dose nM 500.
Data set [3] addresses T2, Urotensin-2 receptor (Homo sapiens, UniProt Q9UKP6).
T2 sequence (Q9UKP6 whole entry): T1 sequence (whole entry)
The data set can be described thus: Agonist activity at human U-IIR expressed in HEK293-A cells by Fluo4-AM dye based intracellular calcium mobilization assay. Type of data set: functional, cell-based.

Data set [4] is described as follows: Half life in 25% human serum by RP-HPLC analysis. Type of data set: ADME, cell-free. The procedure, abridged:
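Peptide at 50 μg/mL final in RPMI with 25% (v/v) human serum, pre-equilibrated at 37 °C. Samples taken at set times into 6% TCA, iced 15 min, spun at 18000g. Supernatant run on C18 RP-HPLC, 25–80% acetonitrile gradient over 15 min at 30 °C, absorbance at 214 and 280 nm.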

Data set [5] deals with T2, Urotensin-2 receptor. The data set can be described thus: Displacement of [125I-Tyr9]-U-II from human U-IIR expressed in HEK293-A cells incubated for 30 mins by gamma counting based competition radioligand binding assay. Type of data set: cell-based.
Data set [6] deals with Somatostatin receptor type 1 (Homo sapiens, UniProt P30872). The data set can be described thus: Displacement of [125I-Tyr11]-SS14 from human SSTR1 expressed in HEK293-A cells incubated for 30 mins by gamma counting based competition radioligand binding assay. Type of data set: cell-based. The procedure, abridged: (§1)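 Competition binding on HEK293A cells overexpressing the given human SSTR subtype, seeded overnight. Binding buffer: 50 mM Tris-HCl pH 7.4, 5 mM MgCl2, 1 mM CaCl, 0.5% BSA, protease inhibitors. 100000 cpm [125I-Tyr11]-SS14 (chloramine-T iodinated, HPLC-purified) with varying competitor, 30 min at 37 °C. Cells washed four times in cold buffer, lysed in 1 N NaOH, gamma counted. Mean ± SD, three experiments in duplicate.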

Data set [7] concerns the target Somatostatin receptor type 2 (Homo sapiens, UniProt P30874). Put plainly: Displacement of [125I-Tyr11]-SS14 from human SSTR2 expressed in HEK293-A cells incubated for 30 mins by gamma counting based competition radioligand binding assay. Type of data set: cell-based. The procedure, abridged: as §1
In data set [8] the target is Somatostatin receptor type 3 (Homo sapiens, UniProt P32745). Put plainly: Displacement of [125I-Tyr11]-SS14 from human SSTR3 expressed in HEK293-A cells incubated for 30 mins by gamma counting based competition radioligand binding assay. Type of data set: cell-based. The procedure, abridged: as §1
For data set [9], the target named is Somatostatin receptor type 5 (Homo sapiens, UniProt P35346). Put plainly: Displacement of [125I-Tyr11]-SS14 from human SSTR5 expressed in HEK293-A cells incubated for 30 mins by gamma counting based competition radioligand binding assay. Type of data set: cell-based. The procedure, abridged: as §1
Sequence of Somatostatin receptor type 5 (P35346 whole entry): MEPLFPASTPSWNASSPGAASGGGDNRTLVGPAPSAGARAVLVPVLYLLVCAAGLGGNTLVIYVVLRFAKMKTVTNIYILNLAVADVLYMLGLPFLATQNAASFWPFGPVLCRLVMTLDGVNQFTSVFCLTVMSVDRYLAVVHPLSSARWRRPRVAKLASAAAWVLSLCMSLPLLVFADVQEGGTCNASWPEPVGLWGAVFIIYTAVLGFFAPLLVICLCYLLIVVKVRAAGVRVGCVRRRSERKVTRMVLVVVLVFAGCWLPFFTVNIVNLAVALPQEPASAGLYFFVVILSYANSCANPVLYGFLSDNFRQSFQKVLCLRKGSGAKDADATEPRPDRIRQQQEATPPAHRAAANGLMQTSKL

Sequence of Somatostatin receptor type 3 (P32745 whole entry): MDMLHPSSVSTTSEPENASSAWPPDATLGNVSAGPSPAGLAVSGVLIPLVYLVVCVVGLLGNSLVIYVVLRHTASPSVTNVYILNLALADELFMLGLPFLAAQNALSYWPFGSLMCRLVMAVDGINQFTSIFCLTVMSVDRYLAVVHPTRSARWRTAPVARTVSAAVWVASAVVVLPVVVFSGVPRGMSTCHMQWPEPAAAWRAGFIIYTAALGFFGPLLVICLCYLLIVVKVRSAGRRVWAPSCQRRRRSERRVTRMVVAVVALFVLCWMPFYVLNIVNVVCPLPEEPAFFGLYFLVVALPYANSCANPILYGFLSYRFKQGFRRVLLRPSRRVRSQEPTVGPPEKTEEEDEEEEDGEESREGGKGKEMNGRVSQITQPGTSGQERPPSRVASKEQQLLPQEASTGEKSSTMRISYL
Sequence of Somatostatin receptor type 1 (P30872 whole entry): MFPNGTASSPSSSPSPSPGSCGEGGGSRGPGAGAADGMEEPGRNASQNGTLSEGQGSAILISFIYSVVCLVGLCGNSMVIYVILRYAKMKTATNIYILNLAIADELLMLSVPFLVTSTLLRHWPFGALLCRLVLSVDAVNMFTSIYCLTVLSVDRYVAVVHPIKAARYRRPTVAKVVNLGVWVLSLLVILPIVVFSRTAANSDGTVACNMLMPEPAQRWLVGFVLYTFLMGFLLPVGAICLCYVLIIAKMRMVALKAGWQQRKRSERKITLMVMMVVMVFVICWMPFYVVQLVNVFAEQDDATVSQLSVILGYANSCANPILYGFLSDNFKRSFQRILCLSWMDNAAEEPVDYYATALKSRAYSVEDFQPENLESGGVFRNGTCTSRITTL
Sequence of Somatostatin receptor type 2 (P30874 whole entry): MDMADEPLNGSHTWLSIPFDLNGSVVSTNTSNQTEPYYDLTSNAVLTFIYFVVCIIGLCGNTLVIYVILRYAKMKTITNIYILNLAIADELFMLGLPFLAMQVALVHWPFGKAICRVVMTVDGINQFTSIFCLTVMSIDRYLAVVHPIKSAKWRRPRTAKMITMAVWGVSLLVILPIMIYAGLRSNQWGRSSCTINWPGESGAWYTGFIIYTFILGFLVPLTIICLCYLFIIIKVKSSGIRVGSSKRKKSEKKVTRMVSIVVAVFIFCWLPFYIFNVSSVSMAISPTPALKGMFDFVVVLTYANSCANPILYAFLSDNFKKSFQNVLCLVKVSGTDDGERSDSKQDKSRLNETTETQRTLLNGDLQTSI

Consider `CC(=O)N[C@@H](Cc1ccccc1)C(=O)N[C@@H](Cc1c[nH]c2ccccc12)C(=O)N[C@@H](CCCCN)C(=O)N[C@@H](Cc1ccc(O)cc1)C(N)=O` (Ac-FWKY-NH2), for which the %max in [1] and in data set [2] was 57% each time.

Turning to `CC(C)[C@H](NC(=O)[C@@H]1CSSC[C@H](NC(=O)[C@H](CC(=O)O)NC(=O)[C@@H]2CCCN2C(=O)[C@@H](NC(=O)[C@@H](N)CCC(=O)O)[C@@H](C)O)C(=O)N[C@@H](Cc2ccccc2)C(=O)N[C@@H](Cc2c[nH]c3ccccc23)C(=O)N[C@@H](CCCCN)C(=O)N[C@@H](Cc2ccc(O)cc2)C(=O)N1)C(N)=O`, the EC50 on Urotensin-2 receptor [3] was found to be 0.00146 µM. The compound further gave a half-life in [4] of 3.48 h. Further, the IC50 at Urotensin-2 receptor [5] came out at 0.002 µM; in data set [6], 10.5 µM; in data set [7] it was 2.98 µM; in data set [8] it was 8.64 µM; in [9], 7.6 µM.

In the case of `CC[C@H](NC(=O)[C@H](Cc1ccc(O)c([N+](=O)[O-])c1)NC(=O)[C@H](CCCCN)NC(=O)[C@H](Cc1c[nH]c2ccccc12)NC(=O)[C@H](Cc1c[nH]c2ccccc12)NC(=O)[C@H](N)CC(N)=O)C(N)=O`, the EC50 at Urotensin-2 receptor [3] stood at 0.00475 µM. Besides, in data set [4], the half-life turned out to be 22 h. In addition, the IC50 was found to be 0.6 µM on Urotensin-2 receptor [5]; 6.72 µM in data set [6]; 37.5 µM in data set [7]; 6.07 µM in [8]; 28.4 µM in data set [9].
